Activity calls are given as the source filed them.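 How the source made its calls: active means EC50 of 10 µM or lower; inactive means EC50 above 10 µM.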
Test system: 293 cells GAL4-VP16 luciferase reporter, luminescence
Assay: nonselective transcriptional activation, VP16 reporter – cell-based, luminescence, late stage, counter-screen for BRM (SMARCA2) activator project, dose response (AID 720661)
Outline: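 System: 293 cells carrying GAL4-VP16 and pGL4.31 reporter / Doses: Ten-point threefold dilution series, top 91.2 µM nominal / Timing: 24 h compound treatment, 37 °C / Measured by: One-Glo luminescence / Read-out basis: EC50 from four-parameter fit of percent activation / Control set: DMSO and SAHA reference wells for normalization / Replication: each concentration tested in triplicate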

Compound	EC50
Clc1ccc(Cc2nc(-c3ccccc3)cs2)cc1	> 91.2 µM (inactive)
O=C(NCC1(c2nc(-c3ccccc3)cs2)CCOCC1)c1cccc(-c2noc(C(F)(F)F)n2)c1	> 91.2 µM (inactive)
Cc1ccc(Nc2nc(-c3ccccc3)c(C)s2)cc1	> 91.2 µM (inactive)
Cc1nc(NC(=O)c2cccc(Br)c2)sc1C	> 91.2 µM (inactive)
COc1ccc(-c2nc(C#N)c(NC3CC3)o2)cc1	> 91.2 µM (inactive)
Oc1ccccc1OCc1nc2ccccc2s1	> 91.2 µM (inactive)
Cc1cc(C)c2nc(NC(=O)C(C)C)sc2c1	> 91.2 µM (inactive)

— PubChem BioAssay AID720661 (The Scripps Research Institute Molecular Screening Center, 2013)
